zVAD death inh – inhibitors of zVAD-triggered necroptosis, primary screen, L929 cells | L929 zVAD necroptosis rescue, ATP luminescence, 24 h; with zVAD 60 µM | viability rescue, % at 10 µM | actives 0.38% (n = 220,000) | AID 1377, 2008;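 active = activation, scaled between plate controls, above about 75%, limit read from the data; inactive = activation under that limit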
TNF necrop inh – inhibitors of TNF-alpha triggered necroptosis, primary screen, cell-based, Jurkat FADD-/-, single concentration | Jurkat FADD-/- TNF necroptosis rescue, ATP luminescence, 24 h; 0 = TNF only, 100 = no-TNF cells | activation (protection from cell death), % at 10 µM | actives 0.068% (n = 220,000) | AID 463075, 2010;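 active = activation, meaning protection from cell death, of at least 50% relative to plate controls; inactive = activation below 50%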;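 also: necroptosis triggered by 40 ng/mL TNF-alpha added together with compound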
Wee1 stabilizer – Wee1 degradation inhibitors, primary screen, cell-based, HeLa, Wee1K328M-luciferase, luminescence; actives 1.2% (n = 220,000); reporter increase, % at 5 µM; HeLa Luc-Wee1K328M stability; 100% = proteasome inhibitor MG132 effect; Wee1-like protein kinase (Homo sapiens), P30291; AID 1321, 2008;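 active = activation above the mean of all tested compounds plus 3 SD, set per screening run, cut at about 8.8% in these data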;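 also: cells exposed to compound for 20 h before luminescence read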
Pf gametocyte – late stage P. falciparum gametocyte viability inhibitors, primary screen, ATP luminescence, HTS; P. falciparum stage V gametocytes, 24 h; inhibition, % at 10.9 µM; actives 0.065% (n = 150,000); AID 743093, 2013;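 active = inhibition above the mean plus 3 SD of compounds within the control limits, set per campaign, cut at about 38% in these data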
RBBP9 inh – human RBBP9 inhibitors, primary screen, biochemical, fluorescence polarization, FP-Rh probe, HTS; Serine hydrolase RBBP9 (Homo sapiens), O75884; recombinant RBBP9; inhibition, % at 7.94 µM; actives 0.2% (n = 220,000);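 active = inhibition above the campaign mean of all tested compounds plus 3 SD, cut at about 14% in these data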
Target sequence (O75884 whole entry, looked up): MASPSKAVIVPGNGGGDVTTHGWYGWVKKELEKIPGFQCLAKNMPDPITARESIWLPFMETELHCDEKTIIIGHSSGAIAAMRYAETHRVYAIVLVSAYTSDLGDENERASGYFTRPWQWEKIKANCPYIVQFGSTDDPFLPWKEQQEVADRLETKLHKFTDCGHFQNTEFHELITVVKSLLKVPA
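Test system – recombinant human RBBP9 · Input – RBBP9 2.5 µM in dispensing solution, pre-mixing · Medium – Tris buffer pH 8.0, NaCl, Pluronic · Schedule – preincubation 30 min plus labeling 45 min at 25 °C · Measured by – fluorescence polarization · Measure – % inhibition · Controls – DMSO and no-protein wells · Replicates – one well per compound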
Calpain2 inh – inhibitors of pig calpain II, primary screen, biochemical, fluorogenic peptide substrate, 1536-well | purified calpain II, 30 min | inhibition, % at 16 µM | actives 0.37% (n = 220,000) | AID 1236, 2008;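 active = inhibition above about 50%, limit read from the data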
Large screens that a line does not name were inactive. Compounds with a hit are over-represented: about 2.1% of the library has one in this group of screens.

CCc1ccccc1NC(=O)CC1CS(=O)(=O)CC1CC(=O)Nc1ccccc1CC (stereo not drawn)	none (no result: Pf gametocyte)
O=C(O)c1[nH]c2ccc([N+](=O)[O-])cc2c1-c1ccccc1	none
CC(=O)c1cccc(NC(=O)Cn2nc(-c3ccccc3Cl)ccc2=O)c1	Wee1 stabilizer 10.6 (no result: Pf gametocyte)
CC(=O)c1ccc(NC(=O)c2noc(C(C)C)c2[N+](=O)[O-])cc1	Calpain2 inh 95
CCC(C(=O)NC1CCCCC1)N(Cc1cccs1)C(=O)c1snc(C(N)=O)c1N (stereo not drawn)	Wee1 stabilizer 9.8
Cc1nn(-c2ccccc2)c(N2CCCC2)c1C=O	Pf gametocyte 40.0
O=C(COc1ccc(Cl)cc1)NNC(=O)CSc1nncs1	none
COc1ccc(C(=O)c2nccc3ccccc23)cc1	Wee1 stabilizer 10.1
O=C(Nc1nnc(-c2ccc(F)cc2)s1)Nc1ccccc1F	none
COC(=O)c1ccc(OC)c(CSc2nnc(COc3ccccc3)o2)c1	none
O=[N+]([O-])c1cc(Br)cc(C=Nc2ccc3c(c2)OCO3)c1O	Wee1 stabilizer 9.7
CCn1c(COc2ccc(OC)cc2)nc2ccccc21	Wee1 stabilizer 8.8
c1cc(Nc2ncnc3sc4c(c23)CCC4)ccn1	none
Cc1ccc(NC(=O)CSc2nnc(Cc3ccccc3)o2)cc1	Wee1 stabilizer 11
C(=N\n1cnc2ccccc21)/c1cccnc1	none
O=C(CCSCc1cccc(Cl)c1)NCCc1ccc(Cl)cc1	none (no result: Pf gametocyte)
Cc1nc(-c2ccccc2)sc1C(=O)CSc1ccc(Br)cc1	none
Cc1ccc(N(CC(=O)O)S(C)(=O)=O)cc1	none (no result: Pf gametocyte)
COCCn1c(N)c(N(Cc2ccccc2)C(=O)C2CCCC2)c(=O)[nH]c1=O	none
CC(=O)OC1CCC(OC(C)=O)c2c1n([O-])c(C)c(C)[n+]2=O (stereo not drawn)	Wee1 stabilizer 10.5 (no result: Pf gametocyte)
CCOc1cc(/C=C/C(=O)Nc2ccc(C(=O)NCCN(CC)CC)cc2)ccc1OCC(C)C	none
O=C(/C=C/c1ccc([N+](=O)[O-])cc1)NCc1ccccn1	none (no result: Pf gametocyte)
CC(=O)N1CCc2cc(Br)cc(S(=O)(=O)CCC(=O)N3CCN(c4ccccn4)CC3)c21	none
COc1ccc(C2=NOC(Cn3nc(C(=O)NCc4ccccc4OC)cc3-c3ccccc3)C2)cc1 (stereo not drawn)	none (no result: zVAD death inh, TNF necrop inh, Wee1 stabilizer, RBBP9 inh, Calpain2 inh)
COC(=O)C1CCN(C(=O)CN2C(=O)NC(CCc3ccccc3)C2=O)CC1 (stereo not drawn)	none
CC1CCCC(NC(=O)COC(=O)CCC2CCCC2)C1C (stereo not drawn)	none (no result: Pf gametocyte)
CCCCN(CC)CCNC(=O)CNC(=O)Cn1ccc2ccccc2c1=O	Calpain2 inh 52
O=C(COC(=O)COc1ccccc1[N+](=O)[O-])NC1CCCC1	Wee1 stabilizer 10.1 (no result: Pf gametocyte)
CCOc1ccccc1NC(=O)Nc1ccc(CC#N)cc1	Wee1 stabilizer 10
O=C(CSc1nc2ccccc2c(=O)n1NC(=O)c1ccccc1)c1ccccc1	none
COc1ccc(NS(=O)(=O)c2cc(OCC(N)=O)c(C)cc2Cl)cc1	none (no result: Pf gametocyte)
COc1ccc(NC(=S)N2CCC(c3nc4ccccc4o3)CC2)c(OC)c1	none
Cc1ccc(C)c2[nH]c(=O)c(CN(Cc3nnnn3C3CCCCC3)CC3CCCO3)cc12 (stereo not drawn)	Wee1 stabilizer 9.8 (no result: Pf gametocyte)
S=C(c1ccc(-c2ccc(Cl)cc2Cl)o1)N1CCCC1	none
CCn1ccnc1[C@@H]1C[C@H]2CN(Cc3cccc(Cl)c3)C(=O)[C@]23CCCN13	none
NS(=O)(=O)c1ccc(OC(=O)CNC(=O)OCc2ccccc2)cc1	none (no result: zVAD death inh, TNF necrop inh, Wee1 stabilizer, RBBP9 inh, Calpain2 inh)
Cc1ccccc1OCC(=O)N/N=C/c1cn(C)c2ccccc12	none
CCCN1CNC(=S)N(Cc2ccccc2)C1	none
Cc1cccc(C(=O)N[C@H](C(=O)Nc2nc3ccccc3[nH]2)C(C)C)c1	none
Cn1c(SCc2c(Cl)cccc2Cl)nc(C(F)(F)F)cc1=O	none
CC(C)n1cc(CN2CCCC(CO)(Cc3cccc(Cl)c3)C2)cn1 (stereo not drawn)	Wee1 stabilizer 10
COc1cc(C(=O)O)c2ccccc2n1	none
CCOC(=O)c1nnn(-c2nonc2N)c1-c1ccc(C)cc1	none (no result: Pf gametocyte)
COc1ccccc1OCC(=O)N/N=C1\CCCCc2ccccc21	none
CC(=O)Nc1cc2c(cc1C(C)=O)OCCO2	Wee1 stabilizer 9.0
Cc1cc(C)nc(NC(=O)/C=C/c2ccc3c(c2)OCO3)c1	Wee1 stabilizer 8.9
CC(C)(C)Nc1nc(Oc2ccc(=O)[nH]n2)nc(N2CCOCC2)n1	Wee1 stabilizer 9.6
N#Cc1nc(COc2ccccc2)oc1N1CCN(c2cccc(Cl)c2)CC1	Calpain2 inh 56 (no result: Pf gametocyte)
Cc1cc(C)n(-c2nnc(C)n2/N=C/c2ccccc2O)n1	Wee1 stabilizer 9.3 (no result: Pf gametocyte)
CC(C)C(=O)Nc1nnc(Cc2c[nH]c3ccccc23)s1	none
[O-][n+]1ccccc1SC/C=C/c1ccccc1	Wee1 stabilizer 10
CCOc1cc(C=O)ccc1OCC(N)=O	none (no result: Pf gametocyte)
N#C/C(=C(/O)COC(=O)c1ccc(O)cc1)c1nc2ccccc2[nH]1	Wee1 stabilizer 8.9
Cc1ccc(/C=N/NC(=O)Cn2nc(C)c([N+](=O)[O-])c2C)o1	Wee1 stabilizer 9.6
O=c1c2ccccc2cnn1-c1nc2ccccc2[nH]1	Pf gametocyte 47
COc1ccc(C(=O)Nc2nc(N)n(-c3ccccc3)n2)cc1	none (no result: zVAD death inh)
CN(CCNC(=O)CN1C(=O)CSc2ccc(S(=O)(=O)N3CCCC3)cc21)Cc1ccccc1	Wee1 stabilizer 10
O=C(N/N=C/c1coc2ccccc2c1=O)c1cn(-c2ccccc2)nc1-c1ccccc1	Wee1 stabilizer 10.0
COc1cc(CNc2ccc(CNc3ncn[nH]3)cc2)ccc1OCc1ccccc1	Wee1 stabilizer 10
COCc1nc2ccccc2n1Cc1ccc(Br)cc1	Calpain2 inh 57 (no result: Pf gametocyte)
CCOc1ccccc1C1CC(=O)NC(SCC(=O)Nc2nccs2)=C1C#N (stereo not drawn)	zVAD death inh 93, TNF necrop inh 82
COCn1c(-c2ccc(OC)cc2)nc2ccccc21	Wee1 stabilizer 9.2 (no result: Pf gametocyte)
O=C1c2ccc(Br)cc2C(=O)N1c1ccc(Cc2ccncc2)cc1	Calpain2 inh 88
O=C1CC(c2ccccc2)CC(O)=C1C=NCc1ccccc1Cl (stereo not drawn)	Wee1 stabilizer 9.3 (no result: Pf gametocyte)
CC(C)=CC1C(C(=O)Nc2ccc(Br)cn2)C1(C)C (stereo not drawn)	Calpain2 inh 52.6
COC(=O)c1ccc(C)c(NC(=O)c2nn(C)c(=O)c3ccccc23)c1	Wee1 stabilizer 8.9

Screening data: PubChem BioAssay, several laboratories
